The results in this text go back to ChEMBL document CHEMBL1773021, “Virtual screening identification of novel severe acute respiratory syndrome 3C-like protease inhibitors and in vitro confirmation” (Bioorg Med Chem Lett, 2011).

Experiment [1] deals with Replicase polyprotein 1ab (Severe acute respiratory syndrome-related coronavirus) (UniProt P0C6X7). The experiment can be described thus: Inhibition of SARS coronavirus recombinant 3C-like protease expressed in Escherichia coli BL21(DE3) at 100 uM after 18 mins by FRET based assay.
Experiment [2] concerns the target T1, Replicase polyprotein 1ab (Severe acute respiratory syndrome-related coronavirus, UniProt P0C6X7). The experiment in a line: Inhibition of SARS coronavirus recombinant 3C-like protease expressed in Escherichia coli BL21(DE3) after 30 mins by FRET based assay.
Experiment [3] concerns the target Replicase polyprotein 1ab (Severe acute respiratory syndrome-related coronavirus) (UniProt P0C6X7). The experiment can be described thus: Competitive inhibition of SARS coronavirus recombinant 3C-like protease expressed in Escherichia coli BL21(DE3) by Dixon plot analysis. The method, boiled down: (§1)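 Inhibitor at 0, 20, 30, 40, 50 and 60 μM; substrate at 5, 7.5 and 10 μM. Mode assigned from Lineweaver–Burk and Dixon plots. Km and Ki come from linear regression, with Ki taken from the common x-axis intercept on the Dixon plot.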

The target of experiment [4] is T1, Replicase polyprotein 1ab. The experiment can be described thus: Inhibition of SARS coronavirus recombinant 3C-like protease expressed in Escherichia coli BL21(DE3) by Lineweaver-Burk plot analysis. The method, boiled down: as §1

Calls of active or inactive are those of the source. The calls are words filed in the database; no cut-off is given here.

Regarding `Cc1ccc(C(=O)N/C(=C\c2ccc(-c3ccccc3[N+](=O)[O-])o2)C(=O)NCCCN(C)C)cc1`, the inhibition in experiment [1] worked out at 81.4%. Also, the IC50 in experiment [2] was determined as 41.4 µM. The inhibition entry in experiment [3] is “Active”. Further, the Ki in experiment [4] came out at 9.93 µM.
Take `Nc1nc(CSc2nnc(-c3cccc4ccccc34)n2-c2ccccc2)cs1`: in experiment [1], the inhibition worked out at 58.2%. Also, the IC50 in experiment [2] came out at 58.3 µM.
The like results for `Cc1nc(C)c(C(=O)C2=C(O)C(=O)N(CCCN3CCOCC3)C2c2cccc([N+](=O)[O-])c2)s1` (stereo not drawn) were, in that order, 49.1% and 101 µM.
The like results for `O=C(CSc1ncnc2c1sc1nc(N3CCOCC3)c3c(c12)CCCC3)NCc1ccco1` were, in that order, 53.3% and 90.7 µM.
The matching figures for `COc1cc(/C=N/NC(=O)/C(=C\c2ccccc2)NC(=O)c2ccccc2)cc(OC)c1O`: 56.1% and 77.1 µM.
Turning to `Cc1ccc(C(=O)N/C(=C\c2ccc(-c3cccc([N+](=O)[O-])c3)o2)C(=O)NCCCN(C)C)cc1`, the inhibition in experiment [1] amounted to 82.6%. For the same compound, the IC50 in experiment [2] was 38.6 µM. Further, the inhibition entry in experiment [3] is “Active”. For the same compound, the inhibition constant Ki in experiment [4] was determined as 9.11 µM.
`COc1cc(C2C(C(=O)c3ccc(OCC(C)C)cc3C)=C(O)C(=O)N2CCN(C)C)ccc1O` (stereo not drawn): the inhibition in experiment [1] is 61.4%. The IC50 in experiment [2] is 62.8 µM.

As a reminder, the inhibition is the relative decrease from the control value, in per cent. Broadly, the IC50 is the concentration that gives 50% inhibition. By Ki is commonly meant the dissociation constant of the complex between target and ligand, obtained from inhibition or displacement.
